Data on one molecule can be found in ChEMBL document CHEMBL2331476, “A novel semisynthetic flavonoid 7-O-galloyltaxifolin upregulates heme oxygenase-1 in RAW264.7 cells via MAPK/Nrf2 pathway” (J Med Chem, 2013).

Activity calls are given as the source filed them. No cut-off for these calls is given here.

In data set [1] the test system is RAW264.7. The data set can be described thus: Induction of ROS generation in mouse RAW264.7 cells at 50 uM after 2 hrs by flow cytometric analysis. The class given is functional. An outline of the steps: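 Serum-starved RAW264.7 cells treated 2 h at 10-50 μM; 100 μM TBHP for 30 min as positive control. Medium replaced, cells loaded with 10 μM carboxy-H₂DCFDA for 15 min at 37 °C. Flow cytometry (488 nm excitation, 525 nm emission, 10,000 events) gave percentage of cells with raised ROS; mean ± SD of three experiments.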

For data set [2], the target named is Mitogen-activated protein kinase 8 (Mus musculus) (UniProt Q91Y86). The data set can be described thus: Activation of JNK1 in mouse RAW264.7 cells assessed as phosphorylation at Thr183/Tyr185 at 50 uM after 30 mins to 4 hrs by Western blotting analysis. To be noted: TDE = time-dependent effect. The class given is cell-based. An outline of the steps: (§1)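 Serum-starved RAW264.7 cells exposed in serum-free medium for 30 min to 4 h; 5 μM anisomycin for 30 min as positive control. Whole-cell lysates (30 μg/lane) blotted for JNKs dually phosphorylated at Thr183/Tyr185 and total JNKs, chemiluminescent detection.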
Sequence of Mitogen-activated protein kinase 8 (Mus musculus) (Q91Y86 whole entry): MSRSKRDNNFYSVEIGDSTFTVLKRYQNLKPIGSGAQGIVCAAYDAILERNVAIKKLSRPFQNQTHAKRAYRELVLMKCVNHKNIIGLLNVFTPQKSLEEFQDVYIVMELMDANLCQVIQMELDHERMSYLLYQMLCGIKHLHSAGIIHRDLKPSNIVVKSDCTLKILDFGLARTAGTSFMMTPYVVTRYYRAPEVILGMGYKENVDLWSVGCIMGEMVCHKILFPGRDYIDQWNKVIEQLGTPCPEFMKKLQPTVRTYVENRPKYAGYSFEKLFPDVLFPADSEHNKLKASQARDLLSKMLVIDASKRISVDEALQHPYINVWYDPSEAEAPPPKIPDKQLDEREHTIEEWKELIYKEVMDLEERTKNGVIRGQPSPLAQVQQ

In data set [3] the target is T1, Nuclear factor erythroid 2-related factor 2 (Mus musculus) (UniProt Q60795).
T1 sequence (whole entry): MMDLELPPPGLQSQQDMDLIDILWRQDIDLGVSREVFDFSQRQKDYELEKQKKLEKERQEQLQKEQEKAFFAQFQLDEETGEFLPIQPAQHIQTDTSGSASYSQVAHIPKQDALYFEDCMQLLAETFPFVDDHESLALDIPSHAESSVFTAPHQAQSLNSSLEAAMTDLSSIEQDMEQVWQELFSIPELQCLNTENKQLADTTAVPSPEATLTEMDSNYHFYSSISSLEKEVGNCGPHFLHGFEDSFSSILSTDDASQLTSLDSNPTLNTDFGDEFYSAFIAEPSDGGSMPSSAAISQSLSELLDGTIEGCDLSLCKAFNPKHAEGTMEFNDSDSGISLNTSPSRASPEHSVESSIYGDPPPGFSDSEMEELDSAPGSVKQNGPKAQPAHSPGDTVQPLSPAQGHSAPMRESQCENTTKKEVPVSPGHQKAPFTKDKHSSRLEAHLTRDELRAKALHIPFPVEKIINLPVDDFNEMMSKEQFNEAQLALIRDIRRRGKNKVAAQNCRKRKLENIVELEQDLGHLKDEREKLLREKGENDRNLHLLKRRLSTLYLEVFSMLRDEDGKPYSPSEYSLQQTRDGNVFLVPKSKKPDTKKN
The data set can be described thus: Activation of Nrf2 in mouse RAW264.7 cells assessed as induction of Hmox1 mRNA expression at 50 uM after 6 hrs by real-time PCR analysis in presence of […] N-acetyl-L-cysteine. The class given is cell-based.

The subject of data set [4] is RAW264.7. Kind of data set: Cytotoxicity against mouse RAW264.7 cells assessed as decreased cell viability at 50 uM after 6 hrs by MTT assay. To be noted: raw264.7, 6 h. The class given is cell-based. An outline of the steps: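 Serum-starved RAW264.7 cells exposed 6 h at 10 or 50 μM; 0.1% DMSO control (100% viability), 1.5% Triton X-100 positive control. Cells washed and incubated 2 h at 37 °C with 0.5 mg/mL MTT in serum-free medium. Formazan dissolved in DMSO, A540 read, viability relative to DMSO-treated cells.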

Data set [5] concerns the target Mitogen-activated protein kinase 3 (Mus musculus) (UniProt Q63844). The data set can be described thus: Activation of ERK1 in mouse RAW264.7 cells assessed as phosphorylation at Thr202/Tyr204 at 50 uM after 30 mins by Western blotting analysis. The class given is cell-based. In outline: (§2)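 RAW264.7 cells (passage 5-25) seeded at 1 × 10⁵ cells/cm², serum-starved overnight, then exposed in serum-free medium for 30 min to 3 h; 0.1% DMSO vehicle; 75 ng/mL EGF for 30 min as positive control. Whole-cell lysates (20 μg/lane) on 10% SDS-PAGE, blotted for phospho-ERK1 (Thr202/Tyr204), phospho-ERK2 (Thr185/Tyr187) and total ERK1/2, chemiluminescent detection.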

In data set [6] the target is T1, Nuclear factor erythroid 2-related factor 2 (Mus musculus). Kind of data set: Activation of Nrf2 in mouse RAW264.7 cells assessed as upregulation of HO1 protein expression at 50 uM after 1 to 6 hr by Western blotting analysis. The class given is cell-based. The settings on record: TDE = time-dependent effect. In outline:
(§3)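 HO-1 protein in whole-cell lysates (20 μg/lane) of serum-starved RAW264.7 cells after 6 h at 10-50 μM or 50 μM for 1-6 h in serum-free medium, 0.1% DMSO control. Chemiluminescent Western blot; HO-1 densitometry normalized to actin, mean of three experiments.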

The target is the same in data set [7]. The data set can be described thus: Activation of Nrf2 in mouse RAW264.7 cells assessed as upregulation of HO1 protein expression at 50 uM after 1 hrs by Western blotting analysis relative to untreated control. The class given is cell-based. In outline: as §3
Data set [8] addresses Mitogen-activated protein kinase 9/10 (Mus musculus) (UniProt Q9WTU6+Q61831). The data set can be described thus: Activation of JNK2/3 in mouse RAW264.7 cells assessed as phosphorylation at 50 uM after 30 mins by Western blotting analysis. The class given is cell-based. An outline of the steps:
as §1

Data set [9] deals with Mitogen-activated protein kinase 1 (Mus musculus) (UniProt P63085). The data set can be described thus: Activation of ERK2 in mouse RAW264.7 cells assessed as phosphorylation at Thr185/Tyr187 at 50 uM after 30 mins by Western blotting analysis. The class given is cell-based. In outline: as §2
Sequence of Mitogen-activated protein kinase 1 (Mus musculus) (P63085 whole entry): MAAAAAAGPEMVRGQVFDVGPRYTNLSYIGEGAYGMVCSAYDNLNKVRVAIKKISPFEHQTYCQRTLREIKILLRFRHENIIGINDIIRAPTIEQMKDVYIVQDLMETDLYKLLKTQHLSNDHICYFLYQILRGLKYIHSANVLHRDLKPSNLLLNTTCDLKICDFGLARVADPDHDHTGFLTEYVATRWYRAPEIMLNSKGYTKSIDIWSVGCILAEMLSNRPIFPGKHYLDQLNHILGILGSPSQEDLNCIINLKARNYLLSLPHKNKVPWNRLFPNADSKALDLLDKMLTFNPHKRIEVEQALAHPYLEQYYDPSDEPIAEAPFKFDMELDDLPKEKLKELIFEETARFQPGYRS
For data set [10], the target named is T1, Nuclear factor erythroid 2-related factor 2 (Mus musculus). Kind of data set: Activation of Nrf2 in mouse RAW264.7 cells assessed as induction of Hmox1 mRNA expression at 50 uM after 6 hrs by real-time PCR analysis in presence of SB203580. The class given is cell-based. In outline: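 Pretreatment 30 min with 0.1% DMSO, 15 μM PD98059, 15 μM SB203580 or 30 μM SP600125, then 50 μM agent for 6 h in serum-free medium. Hmox1 mRNA by TaqMan qPCR normalized to Gapdh, given as percent of agent-induced expression; mean ± SD of three experiments.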

The target is the same in data set [11]. The data set can be described thus: Activation of Nrf2 in mouse RAW264.7 cells assessed as upregulation of HO1 protein expression at 50 uM after 3 hrs by Western blotting analysis. The class given is cell-based. In outline: as §3
For data set [12] the target is unchanged. Kind of data set: Activation of Nrf2 in mouse RAW264.7 cells assessed as upregulation of HO1 protein expression at 50 uM after 6 hrs by Western blotting analysis. The class given is cell-based. An outline of the steps:
as §3

The target of data set [13] is MAP kinase p38 (Homo sapiens) (UniProt O15264+Q15759+Q16539+P53778). The data set can be described thus: Activation of p38MAPK in mouse RAW264.7 cells assessed as phosphorylation at Thr180/Tyr182 at 50 uM after 1 hr by Western blotting analysis. The class given is cell-based. In outline:
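p38 phosphorylation at Thr180/Tyr182 and total p38 probed in whole-cell lysates (35 μg/lane) of serum-starved RAW264.7 cells treated for 30 min to 4 h in serum-free medium. Positive controls were 5 μM anisomycin or 75 ng/mL EGF for 30 min. Chemiluminescent Western detection.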

In data set [14] the target is T1, Nuclear factor erythroid 2-related factor 2 (Mus musculus). The data set can be described thus: Activation of Nrf2 in mouse RAW264.7 cells assessed as reduction of KEAP1 protein level at 50 uM after 3 hrs by Western blotting analysis. The class given is cell-based. An outline of the steps:
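Whole-cell lysates (20 μg/lane) from serum-starved RAW264.7 cells given 10-50 μM for 6 h or 50 μM for 1-6 h in serum-free medium, 0.1% DMSO vehicle. Keap1 and actin detected by chemiluminescent Western blot; Keap1 band intensity normalized to actin, mean of three experiments.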

Sequence of Mitogen-activated protein kinase 9/10 (Mus musculus) (Q61831 whole entry, looked up): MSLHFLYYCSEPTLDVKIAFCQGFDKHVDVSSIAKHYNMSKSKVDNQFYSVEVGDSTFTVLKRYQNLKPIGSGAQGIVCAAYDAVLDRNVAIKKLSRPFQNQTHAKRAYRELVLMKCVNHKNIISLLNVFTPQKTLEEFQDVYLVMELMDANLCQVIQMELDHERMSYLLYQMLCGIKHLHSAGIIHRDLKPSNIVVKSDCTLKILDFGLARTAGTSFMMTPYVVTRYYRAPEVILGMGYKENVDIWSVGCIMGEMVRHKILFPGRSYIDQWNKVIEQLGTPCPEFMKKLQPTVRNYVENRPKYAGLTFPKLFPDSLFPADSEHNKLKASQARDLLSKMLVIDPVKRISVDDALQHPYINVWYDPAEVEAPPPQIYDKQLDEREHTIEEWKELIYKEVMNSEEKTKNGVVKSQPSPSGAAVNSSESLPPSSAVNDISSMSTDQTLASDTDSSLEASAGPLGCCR
Sequence of Mitogen-activated protein kinase 9/10 (Mus musculus) (Q9WTU6 whole entry, looked up): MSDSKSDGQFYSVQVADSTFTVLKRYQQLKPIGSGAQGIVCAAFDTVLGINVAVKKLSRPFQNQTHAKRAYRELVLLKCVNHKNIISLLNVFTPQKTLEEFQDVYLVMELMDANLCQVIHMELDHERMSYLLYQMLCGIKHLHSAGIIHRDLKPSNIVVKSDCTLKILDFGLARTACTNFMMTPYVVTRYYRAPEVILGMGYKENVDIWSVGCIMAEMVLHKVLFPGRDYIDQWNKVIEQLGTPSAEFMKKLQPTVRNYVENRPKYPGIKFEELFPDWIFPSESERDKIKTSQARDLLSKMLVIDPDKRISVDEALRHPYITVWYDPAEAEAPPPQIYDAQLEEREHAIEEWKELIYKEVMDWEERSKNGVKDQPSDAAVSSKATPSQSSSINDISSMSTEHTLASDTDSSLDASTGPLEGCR
Sequence of Mitogen-activated protein kinase 3 (Mus musculus) (Q63844 whole entry): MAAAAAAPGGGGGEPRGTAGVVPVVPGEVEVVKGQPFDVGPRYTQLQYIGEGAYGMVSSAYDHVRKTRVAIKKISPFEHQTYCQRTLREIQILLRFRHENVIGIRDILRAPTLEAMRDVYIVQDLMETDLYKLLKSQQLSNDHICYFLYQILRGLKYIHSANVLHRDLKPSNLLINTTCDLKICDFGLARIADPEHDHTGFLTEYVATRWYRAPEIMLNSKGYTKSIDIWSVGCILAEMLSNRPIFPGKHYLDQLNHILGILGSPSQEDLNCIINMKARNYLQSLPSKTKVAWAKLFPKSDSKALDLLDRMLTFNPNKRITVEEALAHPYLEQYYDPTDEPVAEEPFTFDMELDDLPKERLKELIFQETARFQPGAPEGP

For `O=C(Oc1cc(O)c2c(c1)O[C@H](c1ccc(O)c(O)c1)[C@@H](O)C2=O)c1cc(O)c(O)c(O)c1`, the Activity in [1] is 29%; in [2] it was “tde”; in [4], 72%; in data set [6], “tde”. Further, the result in data set [3] and in data set [10] was inactive. For the same molecule, the result in data set [5], in data set [8], in [9], in data set [13] and in data set [14] was Active. In addition, the figures for the fold change (FC) in [7], in data set [11] and in data set [12] were 1.1, 1.3 and 2.3, respectively.
